Data set [1] is described as follows: Toxicity in C57Bl/6 mouse assessed as effect on glucose level at 50 mg/kg, ip for 14 days (reference value: 181 mg/dl). It counts as organism-based. The settings on record: in vivo, 336 h, time 14 day.
Data set [2] deals with Serine/threonine-protein kinase Chk2 (Homo sapiens, UniProt O96017). In words: Inhibition of CHK2 in human HeLa cells lysate at 2 uM pre incubated for 15 mins followed by ADP acyl phosphate probe addition and measured after 10 mins by LC-MS/MS analysis relative to control. It counts as subcellular. The following applies: time 25.0 min.
Data set [3] in a line: Cmax in Sprague-Dawley rat at 2 mg/kg, po measured up to 8 hrs by LC-MS/MS analysis. It counts as ADME, organism-based. The following applies: in vivo. The gist of the method: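 Sprague-Dawley rats given one intravenous dose or one oral dose of 2 mg/kg. Plasma drug concentrations were followed over time, with samples taken out to 8 hr after dosing. PK parameters (clearance, volume of distribution, half-life, oral bioavailability, Cmax) were calculated from these concentration–time data.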

Data set [4] is described as follows: Inhibition of CDK5/PRKX/PRKY in human HeLa cells lysate pre incubated for 15 mins followed by ADP acyl phosphate probe addition and measured after 10 mins by LC-MS/MS analysis. It counts as subcellular. The gist of the method:
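KiNativ profiling in HeLa lysate (5 mg/mL total protein). Lysate incubated 15 min with inhibitor at 50, 10, 2, 0.8 or 0 μM. ATP or ADP acylphosphate probe then added (5 μM final) and reacted 10 min. Reaction stopped with urea and analysed by targeted MS, using up to four fragment ions per kinase peptide-probe conjugate. % inhibition taken against untreated lysate. Run in duplicate.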

Data set [5] deals with Serine/threonine-protein kinase 38 (Homo sapiens, UniProt Q15208). In words: Inhibition of NDR1 in human HeLa cells lysate at 2 uM pre incubated for 15 mins followed by ATP acyl phosphate probe addition and measured after 10 mins by LC-MS/MS analysis relative to control. The following applies: time 25.0 min. It counts as subcellular.
Data set [6] addresses T1, Non-receptor tyrosine-protein kinase TNK1 (Homo sapiens) (UniProt Q13470).
T1 sequence (whole entry): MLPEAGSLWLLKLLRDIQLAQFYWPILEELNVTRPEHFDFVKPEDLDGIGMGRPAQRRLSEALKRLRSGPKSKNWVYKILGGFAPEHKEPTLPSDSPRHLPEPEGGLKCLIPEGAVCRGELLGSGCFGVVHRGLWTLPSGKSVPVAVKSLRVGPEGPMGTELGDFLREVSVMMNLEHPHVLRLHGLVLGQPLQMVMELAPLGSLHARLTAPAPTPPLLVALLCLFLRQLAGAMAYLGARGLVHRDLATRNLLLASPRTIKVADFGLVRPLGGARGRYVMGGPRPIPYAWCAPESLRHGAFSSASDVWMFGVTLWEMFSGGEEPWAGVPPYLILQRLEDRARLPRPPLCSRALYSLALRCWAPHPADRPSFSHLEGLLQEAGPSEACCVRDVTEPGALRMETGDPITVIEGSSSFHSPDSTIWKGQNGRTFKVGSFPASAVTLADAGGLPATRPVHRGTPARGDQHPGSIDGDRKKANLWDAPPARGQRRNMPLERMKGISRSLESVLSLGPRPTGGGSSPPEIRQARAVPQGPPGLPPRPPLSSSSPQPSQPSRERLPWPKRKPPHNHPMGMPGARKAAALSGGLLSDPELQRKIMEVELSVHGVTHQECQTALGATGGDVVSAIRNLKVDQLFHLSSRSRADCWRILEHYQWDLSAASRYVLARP
In words: Inhibition of recombinant TNK1 (unknown origin) expressed in HEK293 cells at 0.08 to 10 uM incubated for 15 mins in presence of 32P-gamma-ATP. The following applies: dose 0.08-10 µM. It counts as cell-based.

For data set [7], the target named is T2, Phosphatidylinositol 5-phosphate 4-kinase type-2 alpha (Homo sapiens, UniProt P48426).
T2 sequence (P48426 whole entry): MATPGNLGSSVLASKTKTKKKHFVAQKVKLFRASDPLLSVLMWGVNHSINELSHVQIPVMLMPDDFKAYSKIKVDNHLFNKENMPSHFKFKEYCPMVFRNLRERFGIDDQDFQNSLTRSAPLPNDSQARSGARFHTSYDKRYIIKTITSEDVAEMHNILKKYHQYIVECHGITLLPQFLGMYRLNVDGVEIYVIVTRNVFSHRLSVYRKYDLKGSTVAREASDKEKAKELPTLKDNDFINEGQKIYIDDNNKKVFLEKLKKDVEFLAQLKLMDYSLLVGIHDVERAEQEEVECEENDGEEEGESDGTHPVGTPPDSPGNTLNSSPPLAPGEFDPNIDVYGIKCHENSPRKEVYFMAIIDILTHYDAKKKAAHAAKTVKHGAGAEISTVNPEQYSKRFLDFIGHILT
In words: Inhibition of PIP5K2A LIP1 labeling site in human HeLa cells lysate pre incubated for 15 mins followed by ATP acyl phosphate probe addition and measured after 10 mins by LC-MS/MS analysis. It counts as subcellular.

Data set [8] concerns the target T3, Serine/threonine-protein kinase tousled-like 1 (Homo sapiens) (UniProt Q9UKI8).
T3 sequence (whole entry): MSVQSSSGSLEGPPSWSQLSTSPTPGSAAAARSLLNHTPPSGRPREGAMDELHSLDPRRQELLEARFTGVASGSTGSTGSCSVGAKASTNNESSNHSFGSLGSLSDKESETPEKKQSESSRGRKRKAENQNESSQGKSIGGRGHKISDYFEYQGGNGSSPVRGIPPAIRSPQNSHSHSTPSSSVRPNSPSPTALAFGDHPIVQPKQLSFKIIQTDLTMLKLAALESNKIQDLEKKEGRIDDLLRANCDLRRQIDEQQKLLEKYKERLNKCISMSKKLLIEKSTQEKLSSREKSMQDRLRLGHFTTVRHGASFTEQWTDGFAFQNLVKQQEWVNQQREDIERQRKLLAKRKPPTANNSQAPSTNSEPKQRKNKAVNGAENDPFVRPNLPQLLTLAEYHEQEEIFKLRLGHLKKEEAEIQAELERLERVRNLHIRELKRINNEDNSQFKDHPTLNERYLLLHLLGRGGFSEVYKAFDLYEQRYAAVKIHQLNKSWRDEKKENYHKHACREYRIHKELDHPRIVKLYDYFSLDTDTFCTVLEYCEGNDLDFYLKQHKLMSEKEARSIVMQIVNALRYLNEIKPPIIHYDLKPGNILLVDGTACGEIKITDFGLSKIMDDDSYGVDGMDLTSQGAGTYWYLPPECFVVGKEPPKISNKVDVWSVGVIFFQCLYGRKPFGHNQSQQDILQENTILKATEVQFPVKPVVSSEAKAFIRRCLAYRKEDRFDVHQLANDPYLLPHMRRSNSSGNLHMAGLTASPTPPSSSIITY
In words: Inhibition of TLK1 in human HeLa cells lysate at 2 uM pre incubated for 15 mins followed by ADP acyl phosphate probe addition and measured after 10 mins by LC-MS/MS analysis relative to control. The following applies: time 25.0 min. It counts as subcellular.

Data set [9] in a line: Inhibition of MAP3K2/MAP3K3 in human HeLa cells lysate at 50 uM pre incubated for 15 mins followed by ADP acyl phosphate probe addition and measured after 10 mins by LC-MS/MS analysis relative to control. The following applies: 25 min, condition cancer.

Each structure is given as a SMILES string. Activity calls are given as the source filed them. The rule behind the calls is not given here.

Usually inhibition stands for the change of the read-out against control, counted positive when it falls. In general, Cmax refers to the maximum level reached in the sampled fluid or tissue. As usually defined, the IC50 is the point on the concentration scale where inhibition reaches its midpoint. Low values mean inhibition by little substance, high ones a need for much substance.

Chain of Serine/threonine-protein kinase Chk2 (O96017 whole entry): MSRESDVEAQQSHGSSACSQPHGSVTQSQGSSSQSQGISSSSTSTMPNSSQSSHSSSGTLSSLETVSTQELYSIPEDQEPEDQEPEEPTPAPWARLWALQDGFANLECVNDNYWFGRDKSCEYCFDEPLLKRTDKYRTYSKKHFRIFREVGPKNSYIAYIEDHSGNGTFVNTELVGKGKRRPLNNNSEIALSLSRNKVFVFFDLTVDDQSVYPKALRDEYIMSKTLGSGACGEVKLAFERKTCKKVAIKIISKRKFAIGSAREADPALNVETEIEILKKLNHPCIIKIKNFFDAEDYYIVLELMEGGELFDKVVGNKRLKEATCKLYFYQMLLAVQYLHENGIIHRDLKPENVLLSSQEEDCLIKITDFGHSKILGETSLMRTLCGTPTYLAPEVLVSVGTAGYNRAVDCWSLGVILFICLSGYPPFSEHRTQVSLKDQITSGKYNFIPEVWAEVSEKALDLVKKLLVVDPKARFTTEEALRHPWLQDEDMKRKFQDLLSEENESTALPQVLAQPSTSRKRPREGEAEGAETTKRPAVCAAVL
Chain of Serine/threonine-protein kinase 38 (Q15208 2-465 limits assumed): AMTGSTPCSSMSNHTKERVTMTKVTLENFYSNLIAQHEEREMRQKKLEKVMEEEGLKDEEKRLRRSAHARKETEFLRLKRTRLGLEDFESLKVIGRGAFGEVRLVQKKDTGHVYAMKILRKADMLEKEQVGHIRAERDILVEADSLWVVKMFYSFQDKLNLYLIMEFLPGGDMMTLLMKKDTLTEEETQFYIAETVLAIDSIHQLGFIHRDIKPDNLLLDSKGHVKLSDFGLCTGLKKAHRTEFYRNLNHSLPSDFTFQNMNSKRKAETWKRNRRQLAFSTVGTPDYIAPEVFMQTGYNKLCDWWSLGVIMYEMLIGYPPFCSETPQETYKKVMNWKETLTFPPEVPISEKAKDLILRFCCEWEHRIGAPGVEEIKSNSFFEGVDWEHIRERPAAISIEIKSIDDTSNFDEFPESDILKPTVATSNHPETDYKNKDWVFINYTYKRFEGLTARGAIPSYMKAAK

Regarding `CCOc1cc(N2CCC(O)CC2)ccc1Nc1ncc2c(n1)N(C)c1ccccc1C(=O)N2C`, the Activity in data set [1] worked out at 126 mg/dL. In addition, the figures for the inhibition in data set [2], in [5] and in [8] were 7.6%, -4.3% and 7.3%, respectively. In data set [3], this molecule gave a Cmax of 522 nM. Moreover, the IC50 in data set [4] and in data set [7] was over 50 µM in each case. The inhibition result in data set [6] was “Active”. Moreover, the inhibition at 50 µM in data set [9] was -14.5%.

The record behind these values is ChEMBL document CHEMBL5661979, “Pharmacological inhibition of BMK1 suppresses tumor growth through promyelocytic leukemia protein” (Cancer Cell, 2010).
